Experimental data as given in ChEMBL document CHEMBL1142660, “Optimization and validation of a docking-scoring protocol; application to virtual screening for COX-2 inhibitors” (J Med Chem, 2005).

Experiments:
[1] = biological target: T1, Prostaglandin G/H synthase 2 (Homo sapiens) (UniProt P35354); assay: Inhibition of COX-2 in human immunoassay; parameters: concentration or dose not given beside the values
T1 sequence (whole entry): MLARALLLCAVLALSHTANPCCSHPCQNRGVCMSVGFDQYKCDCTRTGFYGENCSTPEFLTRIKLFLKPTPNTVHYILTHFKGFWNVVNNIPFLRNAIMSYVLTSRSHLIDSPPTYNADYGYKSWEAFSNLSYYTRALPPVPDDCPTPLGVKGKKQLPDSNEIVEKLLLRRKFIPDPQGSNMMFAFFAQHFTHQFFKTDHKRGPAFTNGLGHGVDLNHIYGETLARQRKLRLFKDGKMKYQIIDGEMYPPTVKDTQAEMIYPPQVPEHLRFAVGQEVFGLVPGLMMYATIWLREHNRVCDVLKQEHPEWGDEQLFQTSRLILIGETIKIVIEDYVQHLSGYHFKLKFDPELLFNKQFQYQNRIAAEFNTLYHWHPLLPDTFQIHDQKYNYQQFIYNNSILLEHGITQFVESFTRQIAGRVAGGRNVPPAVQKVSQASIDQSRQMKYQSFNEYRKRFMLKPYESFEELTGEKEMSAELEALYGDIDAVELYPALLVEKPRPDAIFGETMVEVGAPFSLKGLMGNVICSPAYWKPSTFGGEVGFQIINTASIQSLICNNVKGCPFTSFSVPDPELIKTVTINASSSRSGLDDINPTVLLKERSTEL
How it was run: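 Human COX-2 enzyme immunoassay kit, run per the manufacturer's instructions. Each compound was tested at a single concentration of 1 µM, and the read-out was percent inhibition of enzyme activity.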

[2] = biological target: Prostaglandin G/H synthase 1 (Homo sapiens) (UniProt P23219); assay: Inhibition of COX-1 in human immunoassay; parameters: concentration or dose not given beside the values
Chain of Prostaglandin G/H synthase 1 (Homo sapiens) (P23219 whole entry): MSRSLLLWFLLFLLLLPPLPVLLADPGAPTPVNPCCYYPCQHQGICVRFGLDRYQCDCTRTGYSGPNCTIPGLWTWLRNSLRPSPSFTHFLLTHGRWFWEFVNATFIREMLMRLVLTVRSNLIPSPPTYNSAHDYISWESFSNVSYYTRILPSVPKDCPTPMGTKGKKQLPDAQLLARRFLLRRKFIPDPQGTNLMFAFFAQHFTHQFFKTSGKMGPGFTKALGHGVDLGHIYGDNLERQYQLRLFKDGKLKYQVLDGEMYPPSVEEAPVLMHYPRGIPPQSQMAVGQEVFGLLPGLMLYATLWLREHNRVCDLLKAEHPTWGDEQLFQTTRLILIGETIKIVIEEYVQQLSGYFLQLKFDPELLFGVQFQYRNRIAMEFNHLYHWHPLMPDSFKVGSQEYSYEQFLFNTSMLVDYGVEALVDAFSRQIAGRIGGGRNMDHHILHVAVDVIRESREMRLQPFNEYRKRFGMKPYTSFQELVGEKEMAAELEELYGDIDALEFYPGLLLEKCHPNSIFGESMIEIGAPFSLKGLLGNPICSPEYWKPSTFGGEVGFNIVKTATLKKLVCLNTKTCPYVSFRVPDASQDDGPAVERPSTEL

Row | Compound | Enzyme inhibition [1] [%] | Enzyme inhibition [2] [%]
1 | NS(=O)(=O)c1ccc(Cl)c(C(=O)Nc2cccc([N+](=O)[O-])c2)c1 | 57 | 23
2 | NS(=O)(=O)c1ccc(CCNS(=O)(=O)c2ccc(Cl)cc2Cl)cc1 | 30 | 23
3 | NS(=O)(=O)c1ccc(NC(=S)NC(=O)c2ccc(Cl)cc2Cl)cc1 | 22 | 8
4 | NS(=O)(=O)c1ccc(N/C=C/C(=O)c2ccncc2)cc1 | 42 | 11
5 | NS(=O)(=O)c1ccc(CCNS(=O)(=O)c2ccccc2[N+](=O)[O-])cc1 | 22 | 61
6 | CS(=O)(=O)c1cc(Nc2ccc(Br)cc2)ncn1 | 60 | 14

More lines, now with the values ahead:

Row | Enzyme inhibition [1] [%] | Enzyme inhibition [2] [%] | Compound
7 | 48 | 23 | Cc1onc(-c2ccccc2)c1C(=O)Nc1ccc(S(N)(=O)=O)cc1
8 | 54 | 11 | NS(=O)(=O)c1ccc(NCc2cnc3ccccc3n2)cc1
9 | 39 | 38 | C/C(=N\Nc1ccc(S(N)(=O)=O)cc1)c1ccccn1
10 | 27 | 14 | NS(=O)(=O)c1ccc(NC2=CC(=O)C(=O)c3ccccc32)cc1
11 | 10 | 46 | NS(=O)(=O)c1ccc(CCNC(=O)c2ccccc2Br)cc1
12 | 29 | 61 | NS(=O)(=O)c1ccc(Nc2nc(-c3ccccc3)cs2)cc1
